Calls of active or inactive are those of the source. The rule behind the calls is not given here.
Experiments:
Type in all cases: cell-based
[1] = biological target: T1, Protein cereblon/E3 ubiquitin-protein ligase XIAP (Homo sapiens) (UniProt P98170+Q96SW2); test: PROTAC activity at CRBN/IAP in human MM1.S cells assessed as induction of XIAP degradation at 0.1 uM by western blot analysis; conditions: time 3-96 hrs, TDE = time-dependent effect
[2] = biological target: T2, Protein cereblon/Baculoviral IAP repeat-containing protein 2 (Homo sapiens) (UniProt Q13490+Q96SW2); test: PROTAC activity at CRBN/IAP in human MM1.S cells assessed as induction of cIAP1 degradation incubated for 16 hrs by western blot analysis; conditions: dose 0.0001-1 µM
T2 sequence (Q13490 whole entry, looked up): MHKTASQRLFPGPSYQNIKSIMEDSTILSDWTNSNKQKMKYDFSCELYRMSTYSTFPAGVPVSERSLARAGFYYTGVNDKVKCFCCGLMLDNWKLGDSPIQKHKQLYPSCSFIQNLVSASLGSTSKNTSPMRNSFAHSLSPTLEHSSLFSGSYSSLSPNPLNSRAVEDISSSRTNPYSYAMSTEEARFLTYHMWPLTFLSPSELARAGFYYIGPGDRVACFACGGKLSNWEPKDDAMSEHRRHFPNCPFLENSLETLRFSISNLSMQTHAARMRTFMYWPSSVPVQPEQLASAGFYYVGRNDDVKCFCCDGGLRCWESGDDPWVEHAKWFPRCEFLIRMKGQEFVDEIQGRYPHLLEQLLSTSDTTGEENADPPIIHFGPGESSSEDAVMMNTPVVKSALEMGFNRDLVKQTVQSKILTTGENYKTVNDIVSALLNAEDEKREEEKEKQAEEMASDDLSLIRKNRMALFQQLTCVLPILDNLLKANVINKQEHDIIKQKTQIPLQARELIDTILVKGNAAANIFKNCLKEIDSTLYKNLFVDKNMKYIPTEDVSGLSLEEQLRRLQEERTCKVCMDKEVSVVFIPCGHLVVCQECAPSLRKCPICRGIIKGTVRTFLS
T2 sequence (Q96SW2 whole entry, looked up): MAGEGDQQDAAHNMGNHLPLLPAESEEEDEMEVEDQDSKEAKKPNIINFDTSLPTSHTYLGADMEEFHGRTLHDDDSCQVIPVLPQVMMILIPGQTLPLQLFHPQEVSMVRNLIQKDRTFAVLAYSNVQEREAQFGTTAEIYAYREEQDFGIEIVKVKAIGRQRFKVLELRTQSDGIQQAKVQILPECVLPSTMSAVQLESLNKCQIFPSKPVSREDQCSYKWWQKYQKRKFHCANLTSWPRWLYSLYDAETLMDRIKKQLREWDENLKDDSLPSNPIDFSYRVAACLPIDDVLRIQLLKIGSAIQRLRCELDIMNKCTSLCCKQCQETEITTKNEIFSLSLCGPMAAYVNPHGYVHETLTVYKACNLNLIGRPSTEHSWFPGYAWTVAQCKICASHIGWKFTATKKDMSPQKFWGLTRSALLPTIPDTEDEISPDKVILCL
Method in brief: (§1)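 MM.1S cells treated 16 h at the stated concentration. Lysed, run on SDS-PAGE and transferred to PVDF. Probed with primary antibodies overnight at 4 °C, then HRP secondaries, with ECL detection. Band densitometry normalized to loading control and to DMSO-treated cells. Averages of at least three independent experiments.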

[3] = biological target: T3, Protein cereblon/Baculoviral IAP repeat-containing protein 3 (Homo sapiens) (UniProt Q13489+Q96SW2); test: PROTAC activity at CRBN/IAP in human MM1.S cells assessed as induction of cIAP2 degradation at 0.1 uM by western blot analysis; conditions: time 3-96 hrs, TDE = time-dependent effect; method in brief: as §1
T3 sequence (Q13489 whole entry, looked up): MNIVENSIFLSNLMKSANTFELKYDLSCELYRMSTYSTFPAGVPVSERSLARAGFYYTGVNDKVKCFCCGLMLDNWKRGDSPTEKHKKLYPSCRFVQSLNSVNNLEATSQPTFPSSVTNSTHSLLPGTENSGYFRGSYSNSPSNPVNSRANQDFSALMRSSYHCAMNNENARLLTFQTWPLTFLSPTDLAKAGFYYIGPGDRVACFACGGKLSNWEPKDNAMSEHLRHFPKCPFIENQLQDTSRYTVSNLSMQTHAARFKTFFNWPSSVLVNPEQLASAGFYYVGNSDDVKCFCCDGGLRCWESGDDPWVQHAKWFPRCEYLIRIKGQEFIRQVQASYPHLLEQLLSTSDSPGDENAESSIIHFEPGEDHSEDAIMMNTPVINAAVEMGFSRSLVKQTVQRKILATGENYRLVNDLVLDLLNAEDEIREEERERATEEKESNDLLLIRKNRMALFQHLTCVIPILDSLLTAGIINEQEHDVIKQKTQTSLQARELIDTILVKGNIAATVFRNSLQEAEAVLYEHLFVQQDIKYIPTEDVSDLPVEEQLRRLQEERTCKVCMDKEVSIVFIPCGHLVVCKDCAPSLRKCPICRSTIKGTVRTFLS
T3 sequence (Q96SW2 whole entry, looked up): as the sequence (Q96SW2 whole entry, looked up) above

[4] = biological target: Protein cereblon/Zinc finger protein Aiolos (Homo sapiens) (UniProt Q96SW2+Q9UKT9); test: PROTAC activity at CRBN/IKZF3 in human MM1.S cells assessed as induction of IKZF3 degradation at 1 uM incubated for 16 hrs by western blot analysis; method in brief: as §1
Sequence of Protein cereblon/Zinc finger protein Aiolos (Homo sapiens) (Q96SW2 whole entry, looked up): as above
Sequence of Protein cereblon/Zinc finger protein Aiolos (Homo sapiens) (Q9UKT9 whole entry, looked up): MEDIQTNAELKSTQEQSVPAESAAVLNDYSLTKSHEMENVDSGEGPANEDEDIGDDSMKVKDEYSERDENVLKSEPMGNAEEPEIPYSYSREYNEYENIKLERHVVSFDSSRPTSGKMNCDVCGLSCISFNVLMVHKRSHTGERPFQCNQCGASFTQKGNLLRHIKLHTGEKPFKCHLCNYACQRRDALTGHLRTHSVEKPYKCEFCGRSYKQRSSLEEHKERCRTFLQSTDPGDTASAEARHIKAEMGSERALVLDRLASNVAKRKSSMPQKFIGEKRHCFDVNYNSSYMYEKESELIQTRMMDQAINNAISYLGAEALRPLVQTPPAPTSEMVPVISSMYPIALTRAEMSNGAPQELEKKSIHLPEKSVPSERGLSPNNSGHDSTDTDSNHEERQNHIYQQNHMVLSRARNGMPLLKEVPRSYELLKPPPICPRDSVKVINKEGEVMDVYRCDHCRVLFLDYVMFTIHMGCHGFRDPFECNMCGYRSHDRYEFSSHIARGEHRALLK

[5] = biological target: T1, Protein cereblon/E3 ubiquitin-protein ligase XIAP (Homo sapiens); test: PROTAC activity at CRBN/IAP in human MM1.S cells assessed as induction of XIAP degradation pretreated for 1 hr with ubiquitin-activating inhibitor, MLN7243 followed by incubation with drug for 3 hrs by western blot analysis
[6] = biological target: T2, Protein cereblon/Baculoviral IAP repeat-containing protein 2 (Homo sapiens); test: PROTAC activity at CRBN/IAP in human MM1.S cells assessed as induction of cIAP1 degradation at 0.1 uM by western blot analysis; conditions: time 3-96 hrs, TDE = time-dependent effect; method in brief: as §1
[7] = biological target: T3, Protein cereblon/Baculoviral IAP repeat-containing protein 3 (Homo sapiens); test: PROTAC activity at CRBN/IAP in human MM1.S cells assessed as induction of cIAP2 degradation at 0.1 uM incubated for 3 hrs by western blot analysis
Method in brief: (§2)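 MM.1S cells treated with 0.1 μM compound for 3 h. Western blotting of lysates on PVDF with HRP/ECL detection.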

[8] = biological target: T1, Protein cereblon/E3 ubiquitin-protein ligase XIAP (Homo sapiens); test: PROTAC activity at CRBN/IAP in human MM1.S cells assessed as induction of XIAP degradation pretreated for 1 hr with proteasome inhibitor, MG132 followed by incubation with drug for 3 hrs by western blot analysis
[9] = biological target: T3, Protein cereblon/Baculoviral IAP repeat-containing protein 3 (Homo sapiens); test: PROTAC activity at CRBN/IAP in human MM1.S cells assessed as induction of cIAP2 degradation incubated for 16 hrs by western blot analysis; conditions: dose 0.0001-1 µM; method in brief: as §1
[10] = biological target: T1, Protein cereblon/E3 ubiquitin-protein ligase XIAP (Homo sapiens); test: PROTAC activity at CRBN/IAP in human MM1.S cells assessed as induction of XIAP degradation at 0.1 uM incubated for 3 hrs by western blot analysis; method in brief: as §2
[11] = biological target: T3, Protein cereblon/Baculoviral IAP repeat-containing protein 3 (Homo sapiens); test: PROTAC activity at CRBN/IAP in human MM1.S cells assessed as induction of cIAP2 degradation pretreated for 1 hr with ubiquitin-activating inhibitor, MLN7243 followed by incubation with drug for 3 hrs by western blot analysis
[12] = biological target: T3, Protein cereblon/Baculoviral IAP repeat-containing protein 3 (Homo sapiens); test: PROTAC activity at CRBN/IAP in human MM1.S cells assessed as induction of cIAP2 degradation pretreated for 1 hr with proteasome inhibitor, MG132 followed by incubation with drug for 3 hrs by western blot analysis
[13] = biological target: T2, Protein cereblon/Baculoviral IAP repeat-containing protein 2 (Homo sapiens); test: PROTAC activity at CRBN/IAP in human MM1.S cells assessed as induction of cIAP1 degradation at 10 nM incubated for 16 hrs by western blot analysis; method in brief: as §1
[14] = biological target: T2, Protein cereblon/Baculoviral IAP repeat-containing protein 2 (Homo sapiens); test: PROTAC activity at CRBN/IAP in human MM1.S cells assessed as induction of cIAP1 degradation at 0.1 uM incubated for 3 hrs by western blot analysis; method in brief: as §2
[15] = biological target: T1, Protein cereblon/E3 ubiquitin-protein ligase XIAP (Homo sapiens); test: PROTAC activity at CRBN/IAP in human MM1.S cells assessed as induction of XIAP degradation incubated for 16 hrs by western blot analysis; conditions: dose 0.0001-1 µM; method in brief: as §1
[16] = biological target: T1, Protein cereblon/E3 ubiquitin-protein ligase XIAP (Homo sapiens); test: PROTAC activity at CRBN/IAP in human MM1.S cells assessed as induction of XIAP degradation at 0.1 uM incubated for 3 hrs by diaPASEF-based proteomics analysis
Method in brief: (§3)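 MM.1S cells exposed to DMSO or 0.1 μM compound for 3 h, then washed with PBS and snap-frozen. Lysed in 8 M urea/EPPS pH 8.5 buffer. 50 μg protein reduced, alkylated, precipitated, then digested with LysC and trypsin. Analysed by diaPASEF on timsTOF Pro2. Missing values imputed from a Gaussian distribution; log2 fold change versus DMSO with limma statistics.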

[17] = biological target: T2, Protein cereblon/Baculoviral IAP repeat-containing protein 2 (Homo sapiens); test: PROTAC activity at CRBN/IAP in human MM1.S cells assessed as induction of cIAP1 degradation pretreated for 1 hr with ubiquitin-activating inhibitor, MLN7243 followed by incubation with drug for 3 hrs by western blot analysis
[18] = biological target: T2, Protein cereblon/Baculoviral IAP repeat-containing protein 2 (Homo sapiens); test: PROTAC activity at CRBN/IAP in human MM1.S cells assessed as induction of cIAP1 degradation pretreated for 1 hr with proteasome inhibitor, MG132 followed by incubation with drug for 3 hrs by western blot analysis
[19] = biological target: T2, Protein cereblon/Baculoviral IAP repeat-containing protein 2 (Homo sapiens); test: PROTAC activity at CRBN/IAP in human MM1.S cells assessed as induction of cIAP1 degradation at 100 nM incubated for 3 hrs by diaPASEF-based analysis; method in brief: as §3
[20] = biological target: T1, Protein cereblon/E3 ubiquitin-protein ligase XIAP (Homo sapiens); test: PROTAC activity at CRBN/IAP in human MM1.S cells assessed as induction of XIAP degradation at 10 nM incubated for 16 hrs by western blot analysis
[21] = biological target: T4, von Hippel-Lindau disease tumor suppressor/E3 ubiquitin-protein ligase XIAP (Homo sapiens) (UniProt P98170+P40337); test: PROTAC activity at VHL/IAP in human MM1.S cells assessed as induction of XIAP degradation at 1 uM incubated for 16 hrs by western blot analysis
T4 sequence (P40337 whole entry, looked up): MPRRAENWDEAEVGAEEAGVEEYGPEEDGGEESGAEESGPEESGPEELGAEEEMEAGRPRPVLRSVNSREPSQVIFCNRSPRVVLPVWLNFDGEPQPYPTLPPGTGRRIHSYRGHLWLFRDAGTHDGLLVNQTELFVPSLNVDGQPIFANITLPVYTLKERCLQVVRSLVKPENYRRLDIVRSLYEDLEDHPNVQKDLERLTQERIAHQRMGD
T4 sequence (P98170 whole entry, looked up): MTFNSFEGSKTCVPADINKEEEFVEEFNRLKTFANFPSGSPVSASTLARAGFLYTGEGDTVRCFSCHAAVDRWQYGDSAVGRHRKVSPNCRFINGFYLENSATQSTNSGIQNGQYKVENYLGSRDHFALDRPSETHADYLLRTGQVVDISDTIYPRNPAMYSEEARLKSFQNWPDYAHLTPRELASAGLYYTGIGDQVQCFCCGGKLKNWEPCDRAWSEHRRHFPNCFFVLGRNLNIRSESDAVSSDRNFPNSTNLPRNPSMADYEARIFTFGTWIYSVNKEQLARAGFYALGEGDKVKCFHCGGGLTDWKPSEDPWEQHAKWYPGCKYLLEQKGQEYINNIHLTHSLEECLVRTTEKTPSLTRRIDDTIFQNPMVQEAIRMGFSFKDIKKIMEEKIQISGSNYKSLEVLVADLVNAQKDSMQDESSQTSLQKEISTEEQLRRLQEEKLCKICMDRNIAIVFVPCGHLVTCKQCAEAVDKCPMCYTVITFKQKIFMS
Method in brief: (§4)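 MM.1S cells (RPMI-1640, 10% FBS, 1% pen/strep, 1% L-glutamine, 37 °C, 5% CO2) exposed to compound or DMSO for 16 h. Lysed in IP lysis buffer, SDS-PAGE, PVDF transfer, primary antibody overnight at 4 °C, HRP secondary, ECL detection. Bands quantified densitometrically, normalized to loading control and DMSO, reported as remaining protein; at least three independent experiments.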

[22] = biological target: T5, von Hippel-Lindau disease tumor suppressor/Baculoviral IAP repeat-containing protein 3 (Homo sapiens) (UniProt Q13489+P40337); test: PROTAC activity at VHL/IAP in human MM1.S cells assessed as induction of cIAP2 degradation at 10 nM incubated for 16 hrs by western blot analysis; method in brief: as §4
T5 sequence (P40337 whole entry, looked up): as the sequence (P40337 whole entry, looked up) above
T5 sequence (Q13489 whole entry, looked up): as the sequence (Q13489 whole entry, looked up) above

[23] = biological target: T6, von Hippel-Lindau disease tumor suppressor/Baculoviral IAP repeat-containing protein 2 (Homo sapiens) (UniProt Q13490+P40337); test: PROTAC activity at VHL/IAP in human MM1.S cells assessed as induction of cIAP1 degradation at 10 nM incubated for 16 hrs by western blot analysis; method in brief: as §4
T6 sequence (P40337 whole entry, looked up): as the sequence (P40337 whole entry, looked up) above
T6 sequence (Q13490 whole entry, looked up): as the sequence (Q13490 whole entry, looked up) above

[24] = biological target: T4, von Hippel-Lindau disease tumor suppressor/E3 ubiquitin-protein ligase XIAP (Homo sapiens); test: PROTAC activity at VHL/IAP in human MM1.S cells assessed as induction of XIAP degradation at 10 nM incubated for 16 hrs by western blot analysis; method in brief: as §4
[25] = biological target: T6, von Hippel-Lindau disease tumor suppressor/Baculoviral IAP repeat-containing protein 2 (Homo sapiens); test: PROTAC activity at VHL/IAP in human MM1.S cells assessed as induction of cIAP1 degradation at 1 uM incubated for 16 hrs by western blot analysis; method in brief: as §4
[26] = biological target: T5, von Hippel-Lindau disease tumor suppressor/Baculoviral IAP repeat-containing protein 3 (Homo sapiens); test: PROTAC activity at VHL/IAP in human MM1.S cells assessed as induction of cIAP2 degradation at 1 uM incubated for 16 hrs by western blot analysis; method in brief: as §4
[27] = biological target: T1, Protein cereblon/E3 ubiquitin-protein ligase XIAP (Homo sapiens); test: PROTAC activity at CRBN/IAP in human MM1.S cells assessed as induction of XIAP degradation at 1 uM incubated for 16 hrs by western blot analysis; method in brief: as §1

T1 sequence (P98170 whole entry, looked up): as the sequence (P98170 whole entry, looked up) above
T1 sequence (Q96SW2 whole entry, looked up): as the sequence (Q96SW2 whole entry, looked up) above

`CN[C@@H](C)C(=O)N[C@H](C(=O)N1C[C@@H](Oc2cccc(OCCOCCCCCCOCCCCCCNc3cccc4c3C(=O)N(C3CCC(=O)NC3=O)C4=O)c2)C[C@H]1C(=O)N[C@@H]1CCCc2ccccc21)C1CCCCC1` (some centres not stated) was tested, and the Activity [1] was “Tde”, the Activity [2] was “Dose-Dependent Effect” and the Activity [3] was “Tde”. For the same molecule, the Activity [4] was “Active”, the Activity [5] was “inactive” and the Activity [6] was “Tde”. The Activity [7] was 100%, the Activity [8] was “inactive” and the Activity [9] was “Dose-Dependent Effect”. For the same molecule, the Activity [10] was 100%, the Activity [11] was “inactive” and the Activity [12] was “inactive”. The Activity [13] was 100%, the Activity [14] was 100% and the Activity [15] was “Dose-Dependent Effect”. The Activity [16] was “Active”, the Activity [17] was “inactive” and the Activity [18] was “inactive”. For the same molecule, the Activity [19] was “Active” and the Activity [20] was 100%.

`CN[C@@H](C)C(=O)N[C@H](C(=O)N1C[C@@H](Oc2cccc(OCCCCCCOCCCCCCOCCCCCCOc3cc(-c4scnc4C)ccc3CNC(=O)[C@@H]3C[C@@H](O)CN3C(=O)[C@H](C(C)C)N3Cc4ccccc4C3=O)c2)C[C@H]1C(=O)N[C@@H]1CCCc2ccccc21)C1CCCCC1` was tested, and the Activity [21] was “Active”, the Activity [22] was “inactive” and the Activity [23] was “inactive”. The Activity [24] was “inactive”, the Activity [25] was “Active” and the Activity [26] was “Active”.

With `CN[C@@H](C)C(=O)N[C@H](C(=O)N1C[C@@H](Oc2cccc(OCCOCCCCCCOCCCCCCNc3cccc4c3C(=O)N(C3CCC(=O)N(C)C3=O)C4=O)c2)C[C@H]1C(=O)N[C@@H]1CCCc2ccccc21)C1CCCCC1` (some centres not stated) the Activity [27] was “inactive”.

From ChEMBL document CHEMBL5338733, “Heterobifunctional Ligase Recruiters Enable pan-Degradation of Inhibitor of Apoptosis Proteins” (J Med Chem, 2023)
